Results of several laboratories.
Protocols differ between the studies behind these lines.
Target: Inhibitor of nuclear factor kappa-B kinase subunit epsilon (IKBKE, Homo sapiens, UniProt Q14164)
Residues used in one study (Q14164 1-716): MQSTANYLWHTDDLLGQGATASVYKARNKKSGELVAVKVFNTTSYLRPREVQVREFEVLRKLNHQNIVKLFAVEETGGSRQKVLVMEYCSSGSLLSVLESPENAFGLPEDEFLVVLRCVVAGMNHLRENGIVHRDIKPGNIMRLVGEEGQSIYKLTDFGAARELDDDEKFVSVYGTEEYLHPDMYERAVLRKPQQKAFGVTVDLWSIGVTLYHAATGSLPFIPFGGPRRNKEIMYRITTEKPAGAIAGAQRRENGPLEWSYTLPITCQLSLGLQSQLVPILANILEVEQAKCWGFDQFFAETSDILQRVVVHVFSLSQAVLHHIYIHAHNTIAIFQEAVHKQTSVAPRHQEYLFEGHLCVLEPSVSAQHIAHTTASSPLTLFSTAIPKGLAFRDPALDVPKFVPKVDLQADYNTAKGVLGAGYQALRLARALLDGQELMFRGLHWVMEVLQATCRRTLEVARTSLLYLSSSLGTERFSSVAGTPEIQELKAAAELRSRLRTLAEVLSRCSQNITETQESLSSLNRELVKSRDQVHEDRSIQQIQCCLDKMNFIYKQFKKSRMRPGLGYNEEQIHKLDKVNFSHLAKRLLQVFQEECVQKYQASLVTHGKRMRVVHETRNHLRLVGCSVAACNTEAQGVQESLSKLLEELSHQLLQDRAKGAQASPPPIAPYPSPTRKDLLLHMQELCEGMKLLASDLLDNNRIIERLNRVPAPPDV

SMILES | test | setting | remaining binding [%]
CN(C)c1ncc(F)c(-c2cnn3ncccc23)n1 | binding | 1 µM | 99
CNC(=O)Nc1ccc2c(c1)CC[C@@]21OC(=O)N(CC(=O)N(Cc2ccc(F)cc2)[C@@H](C)C(F)(F)F)C1=O | cell-free assay, competition with immobilised ligand | 1 µM | 51
O=C(NCC1CCOCC1)c1n[nH]cc1NC(=O)c1c(F)cccc1F | binding, competition with immobilised ligand | 1 µM | 81
CO[C@H]1CC[C@H](CNc2ccc(S(=O)(=O)NC(=O)c3ccc(N4CCN(CC5=C(c6ccc(Cl)cc6)CC(C)(C)CC5)CC4)cc3Oc3cnc4[nH]ccc4c3)cc2[N+](=O)[O-])CC1 | cell-free assay, competition with immobilised ligand | 1 µM | 100
COc1cnc(Nc2cccc(S(N)(=O)=O)c2)nc1N1CCN(c2ccccc2)CC1 | binding, competition with immobilised ligand | 1 µM | 57
Cc1cnn2ncc(-c3ccnc(N(C)C)n3)c2c1 | binding | 1 µM | 96
Nc1ncc2c(n1)-c1c([nH]c3ccc(C#CC4CC4)cc13)CCCC2 | binding, competition with immobilised ligand | 1 µM | 83
C[C@@H](c1ccc(-n2cnc3c(N)ncnc32)cc1)N1CCc2nn(C)c(Cc3ccccc3)c2C1=O | binding, competition with immobilised ligand | 0.1 µM | 73
N[C@H]1CCN(c2nccc(-c3cnn4ncccc34)n2)C1 | binding | 1 µM | 91
CC(C)(O)c1cncc(-c2nc3ccc(F)cc3n2C2CC2)c1 | cell-free assay, competition with immobilised ligand | 1 µM | 100
CN(C)c1nccc(-c2cnc3ncccn23)n1 | binding | 1 µM | 100
C=CC(=O)N1CCC(C(=O)NCC(=O)N2CCN(c3nc(-c4cnc(N)nc4C(F)F)nc(N4CCOCC4)n3)CC2)CC1 | binding, competition with immobilised ligand | 1 µM | 71
CCCOc1ccc([C@@H]2[C@@H](C(=O)O)[C@H](c3ccc4c(c3)OCO4)CN2CC(=O)Nc2c(CC)cccc2CC)cc1 | cell-free assay, competition with immobilised ligand | 1 µM | 85
O=C(c1ccc(Nc2nccc(-c3cc4ccccc4s3)n2)cc1)N1CCC(N2CCCC2)CC1 | binding, competition with immobilised ligand | 1 µM | 31
CCS(=O)(=O)c1cc2cc(C[C@@](O)(CC(C)(C)c3ccc(F)cc3C(N)=O)C(F)(F)F)[nH]c2cn1 | cell-free assay, competition with immobilised ligand | 1 µM | 83
O=C(c1ccc(Nc2ncc(Cl)c(-c3cc4ccccc4s3)n2)cc1)N1CCC(N2CCCC2)CC1 | binding, competition with immobilised ligand | 1 µM | 21
C[C@H]1CCN(c2nccc(-c3cnn4ncccc34)n2)C1 | binding | 1 µM | 79
CC1=C(C#N)[C@@H](c2ccc3[nH]nc(C)c3c2)C(C#N)=C(c2ccc(Cl)cc2)N1 | cell-free assay, competition with immobilised ligand | 1 µM | 100
O=C(NCCCN1CCOCC1)c1ccc(Nc2nccc(-c3cc4ccccc4s3)n2)cc1 | binding, competition with immobilised ligand | 1 µM | 96
CN(C)c1nccc(-c2cnn3ncccc23)n1 | binding | 1 µM | 89
COc1cnc(Nc2cccc(S(N)(=O)=O)c2)nc1N1CCN(c2ccccc2)C(=O)C1 | binding, competition with immobilised ligand | 1 µM | 50
